Assay results: ChEMBL document CHEMBL1133075, “Synthesis and characterization of a novel class of protein tyrosine phosphatase inhibitors” (Bioorg Med Chem Lett, 2000)
pKi: −log10 of the molar value.

How the values were obtained:
[1] = biological target: T1, Tyrosine-protein phosphatase non-receptor type 1 (Homo sapiens, UniProt P18031); test: Compound was evaluated for the inhibition constant against Protein-tyrosine phosphatase (PTP1B )
T1 sequence (P18031 whole entry): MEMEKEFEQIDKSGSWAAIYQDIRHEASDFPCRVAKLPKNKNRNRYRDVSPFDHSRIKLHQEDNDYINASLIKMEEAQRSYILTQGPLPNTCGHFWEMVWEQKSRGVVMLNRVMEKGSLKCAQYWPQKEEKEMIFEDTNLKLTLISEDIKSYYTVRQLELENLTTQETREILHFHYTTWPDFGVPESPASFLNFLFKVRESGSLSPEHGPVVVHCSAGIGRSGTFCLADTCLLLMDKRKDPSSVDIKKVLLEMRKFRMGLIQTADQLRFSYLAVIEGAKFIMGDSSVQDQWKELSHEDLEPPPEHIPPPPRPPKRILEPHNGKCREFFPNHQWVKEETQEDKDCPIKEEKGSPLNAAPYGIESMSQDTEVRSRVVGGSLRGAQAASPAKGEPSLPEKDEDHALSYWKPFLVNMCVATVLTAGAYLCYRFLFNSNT
In short: (§1)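 pNPP hydrolysis in pH 7.0 buffer of 50 mM 3,3-dimethylglutarate, 1 mM EDTA, ionic strength 0.15 M with NaCl. Reaction started with enzyme and stopped after 2–3 min with 1 N NaOH. Nonenzymatic substrate hydrolysis subtracted via an enzyme-free control. Initial rates taken at eight pNPP levels (0.2–5 Km) at each of three fixed inhibitor concentrations to obtain the inhibition constant.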

[2] = biological target: Dual specificity protein phosphatase 3 (Homo sapiens, UniProt P51452); test: Compound was evaluated for the inhibition constant against dual specificity phosphatase VHR; in short: as §1
Sequence of Dual specificity protein phosphatase 3 (P51452 whole entry): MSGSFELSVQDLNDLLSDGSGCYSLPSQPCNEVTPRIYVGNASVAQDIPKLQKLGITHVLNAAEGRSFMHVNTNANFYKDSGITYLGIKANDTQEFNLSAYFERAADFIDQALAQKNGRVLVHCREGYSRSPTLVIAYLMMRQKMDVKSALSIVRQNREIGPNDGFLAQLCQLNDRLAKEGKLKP

| pKi [1] | pKi [2] | Structure (SMILES) |
| --- | --- | --- |
| 3.39 | 3.24 | O=P(O)(O)COc1cccc2c1ccc1ccccc12 |
| 2.96 | 2.59 | O=C(O)Cc1ccc(OCP(=O)(O)O)cc1 |
| 4.33 | 2.89 | O=P(O)(O)COc1ccc(Cc2ccc(O)cc2)cc1 |
| 2.89 | 2.32 | O=P(O)(O)COc1cccc2ccccc12 |
| 2.89 | 2.24 | O=P(O)(O)COc1ccc2ccccc2c1 |

| Structure (SMILES) | pKi [1] | pKi [2] |
| --- | --- | --- |
| O=P(O)(O)COc1ccccc1 [PHENOXYMETHYLPHOSPHONATE] | 2.48 | 1.59 |
